5-HT1A blocker: human 5-HT1a receptor antagonists, primary screen, cell-based, CHO, Ga15 NFAT-bla reporter. CHO 5-HT1a Ga15 NFAT-bla reporter, antagonist mode. inhibition, % at 10 µM. 0.68% of 62,000 active;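 active means inhibition above the mean of all tested compounds plus 3 SD, cut at about 43% in these data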;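 further: receptor stimulated by 5-CT agonist at 100 nM near EC80; beta-lactamase reporter measured by ratiometric fluorescence of a cleavable substrate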
S1P1 ag pot: S1P1 agonists and agonism potentiators, primary screen, cell-based, primary and confirmation screens, CRE-bla reporter. Sphingosine 1-phosphate receptor 1 (Homo sapiens), P21453. S1P1 CRE-bla cells, forskolin, beta-lactamase FRET, potentiator mode; S1P1 agonist co-added at EC20, 2 nM; 100% = saturating reference agonist, 0% = basal. activation, % at 9.5 µM. 0.57% of 56,000 active;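 active means activation above a cutoff set at the mean activation of all tested compounds plus 3 SD, cut at about 54% in these data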;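 further: forskolin at 4 µM as EC80 and the EC20 agonist is SEW2871; 100% = SEW2871 at its EC100 plus forskolin at EC80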
Target sequence (P21453 whole entry, looked up): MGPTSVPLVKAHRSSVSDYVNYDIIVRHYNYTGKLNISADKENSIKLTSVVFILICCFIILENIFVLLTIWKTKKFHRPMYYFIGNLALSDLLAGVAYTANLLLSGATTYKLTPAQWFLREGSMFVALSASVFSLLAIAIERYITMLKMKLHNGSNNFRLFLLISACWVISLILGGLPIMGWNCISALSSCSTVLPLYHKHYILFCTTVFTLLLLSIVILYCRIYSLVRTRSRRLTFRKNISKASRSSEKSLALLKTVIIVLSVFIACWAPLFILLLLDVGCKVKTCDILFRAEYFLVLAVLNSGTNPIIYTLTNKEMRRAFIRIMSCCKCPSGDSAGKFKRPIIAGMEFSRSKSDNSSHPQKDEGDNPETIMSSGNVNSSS
5HT1a ag: human 5-HT1a receptor agonists, primary screen, cell-based, CHO, Ga15 NFAT-bla reporter | 5-hydroxytryptamine receptor 1A (Homo sapiens), P08908 | CHO 5-HT1a Ga15 NFAT-bla reporter, FRET ratio; 0% basal, 100% maximal reference agonist | activation, % at 10 µM | 0.56% of 65,000 active | AID 567, 2006;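 active means activation above the screen-wide mean activation plus 3 SD, cut at about 19% in these data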;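 further: 0% = DMSO wells and 100% = 5-CT at EC100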
HTR1E agonist: 5-HT1E receptor agonists, primary screen, cell-based, HTS; CHO 5-HT1E Ga15 NFAT-bla reporter, FRET; 0% DMSO wells, 100% control agonist wells; 0.69% of 65,000 active; activation, % at 6 µM; AID 574, 2007;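 active means activation above a set limit, the screen-wide mean activation plus 3 SD, cut at about 8.5% in these data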;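 further: 100% = positive control agonist at 1 µM giving full maximal response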
S1P3 ag: human S1P3 receptor agonists, primary screen, cell-based, primary and confirmation, NFAT-BLA reporter | Sphingosine 1-phosphate receptor 3 (Homo sapiens), Q99500 | S1P3 NFAT-BLA reporter cells, agonism, FRET ratio; relative to 1 µM S1P, basal subtracted | AID 373, 2006 | 0.1% of 60,000 active | activation, % at 4.5 µM;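 active means activation above the screen-wide mean plus 3 SD, cut at about 4.5% in these data, passing the limit was not always enough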
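Assay system: stable CHO line with human S1P3, Gα16, NFAT-BLA reporter; Detection: FRET β-lactamase substrate fluorescence, excitation 405 nm, 460/535 nm emission ratio, background-subtracted; Read-out: percent activation versus median 1 µM S1P response, basal-subtracted, per plate; Incubation: cells plated overnight, compound 4 h 37 °C, substrate 2 h RT.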
HTR1E antagonist: 5-HT1E receptor antagonists, primary screen, cell-based, HTS; AID 571, 2007; CHO 5-HT1E Ga15 NFAT-bla reporter, FRET, antagonist; 5-hydroxytryptamine receptor 1E (Homo sapiens), P28566; 0.99% of 65,000 active; inhibition, % at 6 µM;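 active means inhibition above a set limit, the mean inhibition across every tested compound plus 3 SD, cut at about 29% in these data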;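 further: signal is the 460 over 535 nm emission ratio of beta-lactamase substrate; 0% = agonist plus DMSO wells and 100% = wells without agonist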
Active calls of the source: *; . = no result shown. The list is not random: actives were taken first. Their share in the collection is about 3%.

SMILES	5-HT1A blocker	S1P1 ag pot	5HT1a ag	HTR1E agonist	S1P3 ag	HTR1E antagonist
Nc1nonc1-c1nc2ccccc2n1Cc1ccc(F)cc1Cl	63*	1	-3	0	-1	18
COC(=O)c1ccc(Oc2cc(C)nc(-n3nc(C)cc3C)n2)cc1	65*	-15	-3	-1	0	90*
Nc1nnc(-c2ccccc2)c(-c2ccccc2)n1	-10	-46	-1	1	0	5
COCCNC(=O)c1c(N)n(CCC2=CCCCC2)c2nc3ccccc3nc12	.	-54	29*	8	4	-26
O=C(c1ccco1)N1CCN(C(c2ccccn2)c2nnnn2C2CCCC2)CC1 (configuration not stated)	18	-10	-2	-1	0	8
N#Cc1c(-c2cccs2)cc(-c2ccccn2)nc1N	5	-52	6	2	0	43*
Cc1cc(/C=N/n2cnnc2)c(C)n1-c1ccc(Cl)cc1Cl	32	-8	-2	0	-2	40*
Nc1nc(CSc2nc3ccccc3[nH]2)nc(N2CCOCC2)n1	-6	-72	-4	0	0	9
CC1CCN(C(=O)CSc2ccc3nnc(-c4ccc(F)cc4)n3n2)CC1	-1	4	-2	-1	-1	0
CCC(C)(C(=O)NC1CCCC1)N(Cc1cccs1)C(=O)Cc1cccs1 (configuration not stated)	59*	.	0	-1	.	8
CCNC(=O)CN(C1CCCCC1)S(=O)(=O)c1ccc(F)cc1	7	.	0	-1	.	-6
O=c1cc(-c2ccccc2)c2ccc(O)c(CN3CCCCC3)c2o1	6	2	-1	0	-1	15
O=C1c2ccccc2C(=O)N1CCn1c(=O)oc2ccccc21	3	11	-1	0	-1	-1
Cc1ccc(CCNC(=O)c2coc3nc4ccccc4nc23)cc1	-17	-48	3	13*	1	-3
Cc1nnc2ccc(Oc3ccc(-c4ccccc4)cc3)nn12	1	68*	0	0	-1	8
Cc1[nH]nc2c1C(CCc1ccccc1)C(C#N)=C(N)O2 (configuration not stated)	.	3	0	1	0	-5
COCCNC(=O)CN(C(=O)CCC(=O)Nc1cc(C)on1)c1ccccc1C	2	-5	-1	-1	0	1
Cc1ccc2[nH]c3c(=O)n(CCCN4CCN(C)CC4)cnc3c2c1	7	-5	2	0	-1	4
O=c1oc2c(CN3CCCCCC3)c(O)ccc2cc1-c1nc2ccccc2[nH]1	15	26	-1	1	0	30*
CCOC(=O)c1[nH]c(C)c(C(=O)Nc2cc(OC)ccc2OC)c1C	20	5	-3	-1	0	49*
CCN(C(=O)CCc1nc(-c2ccccc2F)no1)c1cc(OC)ccc1OC	-3	10	-2	0	-2	-7
N#Cc1nc(COc2ccccc2)oc1N1CCN(Cc2ccccc2)CC1	46*	3	-5	-2	-1	5
Cc1ccc(O)c(-c2cc(-c3ccccc3C)[nH]n2)c1	44*	.	-1	2	0	-1
Cc1cc(NC(=O)CSc2ccc(-c3nc4cc(C)c(C)cc4[nH]3)cn2)no1	22	.	1	1	.	31*
Cc1cc(Cl)cc(Br)c1OCCCCn1cncn1	1	.	-1	0	-1	-11
SMILES	5-HT1A blocker	S1P1 ag pot	5HT1a ag	HTR1E agonist	S1P3 ag	HTR1E antagonist
COc1cc(C(=O)OCn2nnc3ccccc3c2=O)cc(OC)c1OC	-6	.	1	1	.	6
COc1ccc(/C(O)=C2/C(=O)C(=O)N(CCCC(=O)O)C2c2ccc(OC)c(OC)c2)cc1 (configuration not stated)	-17	7	0	-1	0	0
C=CCc1ccccc1OCC(O)CNC (configuration not stated)	7	-15	0	9.4*	0	-4
CC(=O)NCc1ccc(-c2csc(N)n2)s1	-12	-12	-3	14*	1	-9
O=C(NC1CCCC1)C1C2C=CC3(CN(Cc4cccs4)C(=O)C13)O2 (configuration not stated)	-5	4	1	2	0	0
COC(=O)c1cc2ccsc2n1CC(=O)Nc1cc(Cl)ccc1OC	52*	31	-2	-1	-1	7
O=C(CSc1nc2ccccc2o1)Nc1nc2ccccc2s1	-5	-9	-1	-1	1	1
Cc1cccc(N2CCN(C(=O)c3ccncc3)CC2)c1C	-7	.	2	19*	0	-3
C=CCSc1nc(N)c2c(C)c(C)sc2n1	-5	-31	49*	0	-1	4
Brc1ccc2[nH]c3nc(SCCN4CCOCC4)nnc3c2c1	3	-67	0	0	1	36*
Cc1noc(C)c1CSCC(=O)N1CCN(c2ccc(F)cc2)CC1	2	6	-6	0	-1	2
COC(=O)c1ccccc1NC(=O)c1cc(-c2ccc(OC)c(OC)c2)on1	-9	-6	-1	0	0	-4
CC(C)CNC(=O)C1CCN(c2ccc(S(=O)(=O)N3CCOCC3)cc2Cl)CC1	8	24	1	0	-1	13
COc1ccc2[nH]c(C)c(CCN3C(=O)OC(C)(C)C3(C)O)c2c1 (configuration not stated)	-1	-8	-1	0	0	1
COc1cc([C@@H]2c3cc4c(cc3[C@H](O)[C@H]3COC(=O)[C@H]23)OCO4)cc(OC)c1OC	.	-22	-3	0	-6	73*
CN1CCN(c2nc(-c3ccccc3)c3cc(Cl)ccc3n2)CC1	-30	-41	30*	8	13	0
O=C(CN1CCC(NC(=O)c2cccc(F)c2)CC1)NCc1ccccc1F	-7	.	27*	-2	.	5
COc1cc(C(=O)N2CCN(c3cc(Cl)ccc3Cl)CC2)cc(OC)c1OC	22	0	0	0	-1	64*

Screens deposited in PubChem by The Scripps Research Institute Molecular Screening Center.
